According to the EternaBench riboswitch data:

Columns and labels:
MS2 coat protein [1] = assay: apparent Kd, MS2 coat protein; higher = weaker binding; RNA-MaP array; theophylline 2 mM where present
How it was run: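 Green signal was scaled to red-channel RNA signal and control-cluster median Fmax, and the apparent Kd was taken as the median of filtered per-cluster binding-curve fits. The binding series used SNAP-549-labelled MS2 coat protein from 0.7 or 1.5 nM, doubling to 3 µM, on designs transcribed by stalled E. coli RNA polymerase on Illumina sequencing-chip clusters. Each series ran without and then with constant ligand in 100 mM Tris-HCl pH 7.5, 80 mM KCl, 4 mM MgCl2, BSA, DTT, yeast tRNA and Tween-20.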

MS2 coat protein [2] = assay: apparent Kd, MS2 coat protein; higher = weaker binding; RNA-MaP array
How it was run: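 Apparent Kd was taken as the median of binding curves fitted cluster by cluster. The designed RNAs were made by transcription of sequenced DNA templates on an Illumina sequencing chip and exposed to fluorescently labeled MS2 coat protein (1.5 nM to 3 μM) at room temperature, with or without input ligand, for 0.8–1.5 h at the lowest and 10–20 min at the highest concentrations. Any design measured on fewer than 10 clusters was left out.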

[3] = designed as: OFF switch for theophylline, no ligand
[4] = ligand present: theophylline, designed as: OFF switch for theophylline
[5] = designed as: ON switch for theophylline, no ligand
[6] = ligand present: theophylline, designed as: ON switch for theophylline

Sequence	apparent Kd (MS2 coat protein [1]; [3])	apparent Kd (MS2 coat protein [1]; [4])	apparent Kd (MS2 coat protein [1]; [5])	apparent Kd (MS2 coat protein [1]; [6])	also measured
AAACUGGGUGUAAAAUAAAUAAUCACUGAUACCAGACUAUAGUAUGUCCCUUGGCAGCAGAAACAUGAGGAUCACCCAUGUAAUA	21.7 nM	21.3 nM	–	–	–
AACAGGGCUCGCACGAAGCCCUAAGGUGAUACCAGCACAUGUAAGUGCCCUUGGCAGCACGGUACAUGAGGAUCACCCAUGUAGA	–	–	64.3 nM	255 nM	–
AACCGAGGCUAUCCUCUAAGAAUAUGUGAUACCAGAAUAAUUUUAUUCCCUUGGCAGCAUGACAUGAGGAUCACCCAUGUGUCUU	–	–	134 nM	134 nM	–
AAGAAGUUUUGAUUUUUAUGAAGUAGUGAUACCAGUCAAGAAAGAGACCCUUGGCAGCGCAACAUGAGGAUCACCCAUGUAAGAA	25.4 nM	27.2 nM	–	–	–
AAGGGUGAGUCUCUAAUCCGUUUGACGGAUACCAGCGAGAGAUAUCGCCCUUGGCAGCCGACGACAUGAGGAUCACCCAUGUAAA	14.7 nM	17.2 nM	–	–	–
AAUAACAUGAGGAUCACCCAUGUAAAAGAUACCAGAGUGAUGAUCCUCCCUUGGCAGCUUAAAACGCUAUUGAUUACAAUAGCGA	–	–	54.9 nM	119 nM	–
AAUAAGCAGCUGCAAGGUGAUCCUGCAGAUACCAGCUAGGAAACUAGCCCUUGGCAGCUGCAACAUGAGGAUCACCCAUGUAAUA	34.8 nM	85.3 nM	–	–	–
AAUAUAAGUGUAAUUAUAUUUAUAUCUGAUACCAGACUCUCAUGUGUCCCUUGGCAGCAGUUACAUGAGGAUCACCCAUGUAUUA	–	–	76 nM	21.6 nM	–
AAUCUGUCGGGUGAUACCAGCCUCGGCACGUCUCGUGCCGAACAUGAGGAUCACCCAUGUGGCCCUUGGCAGCACAUGACAAAUC	–	–	258 nM	88.6 nM	–
ACAAGUCCUCAUGAUACCAGCGAUGAGACAUAGUCUCAACAUGAGGAUCACCCAUGUAUUCGCCCUUGGCAGCAUACGGUUUUUG	–	–	301 nM	28.5 nM	–
ACAUGAACAUGAGGAUCACCCAUGUAUGAUACCAGAAAAGAAGAGUUCCCUUGGCAGCGUACAACACAUGAGGAUCACCCAUGUG	–	–	24.1 nM	24.3 nM	–
ACAUGAGGAUCACCCAUGUUCCUCUUUGAUACCAGUGAGUUGUUUCGCCCUUGGCAGCGAGUGUUUGUUUUUUUGUUUUGUUUGG	215 nM	288 nM	–	–	–
ACCAUGUAAUCAGAUACCAGACAUCUUUUAAAUCAUAUUACAUGAGGAUCACCCAUGUUGGUCCCUUGGCAGCUGAAAUAUUUUU	–	–	205 nM	46.4 nM	–
ACGACGCAUACAGAUACCAGUAGCCGAGAAACAUGAGGAUCACCCAUGUCGAGCGACAACUGCCCUUGGCAGCUGUAUGCGUCAG	–	–	8.49 nM	8.34 nM	–
ACGACGCAUAGUGAUACCAGUACAACAUGAGGAUCACCCAUGUCACAUAUGUUGUAAUAGUGCCCUUGGCAGCACUAUGCGUCAG	–	–	155 nM	17.6 nM	–
AGACAUGAGGAUCACCCAUGUAGUACGGAUACCAGAUCCAGAUGCGUCCCUUGGCAGCUGUAGUACAGCGUUACAUCGCUCAUAG	37.9 nM	70.7 nM	–	–	–
AGACAUGAGGAUCACCCAUGUAGUAUGGAUACCAGAUCCAGAUUUAUCCCUUGGCAGCUGUGGUACAGCGAUGGAUCGCUCCUAG	23.4 nM	27.8 nM	–	–	–
AGCGACAUGCGUGAUACCAGCUACAUGAGGAUCACCCAUGUCAGCAGGAAACUGCUGUGUAGCCCUUGGCAGCACAGUGCAUGUC	12.7 nM	24.7 nM	–	–	–
AGCGACAUGCGUGAUACCAGCUACAUGAGGAUCACCCAUGUCAGUAGGAAACUGCUGUGUAGCCCUUGGCAGCACAGUGCAUGUC	34.9 nM	38.6 nM	–	–	–
AGCGAUAUGCAUGAUACCAGCUACAUGAGGAUCACCCAUGUGCGUCAGUAAUGACUGUGUAGCCCUUGGCAGCAUAGAGCAUGUA	37.6 nM	70.4 nM	–	–	–

Sequence	apparent Kd (MS2 coat protein [1]; [3])	apparent Kd (MS2 coat protein [1]; [4])	apparent Kd (MS2 coat protein [1]; [5])	apparent Kd (MS2 coat protein [1]; [6])	also measured
AGCGCAGGUCCUGAUACCAGUGACAUGAGGAUCACCCAUGUCCGAUGGGCCUGCCUCUGACACCCUUGGCAGCAGGGCUUGUGCU	23.7 nM	29.8 nM	–	–	–
AGCGCUGUGCAUGAUACCAGCUACAUGAGGAUCACCCAUGUGCGUCAGAAAUGACUGUGUAGCCCUUGGCAGCAUAAAGCAUGUA	19 nM	58.8 nM	–	–	–
AGCGGAACGGAAGGGUCCCAAAAUUGUGAUACCAGCCUUGAAUCCGGCCCUUGGCAGCACAUGAGGAUCACCCAUGUACUGCGAU	12.9 nM	39.4 nM	–	–	–
AUAACAUGAGGAUCACCCAUGUAAGCAGAUACCAGCUAGGAAACUAGCCCUUGGCAGCUGCAUAGUGAUCCAUAUAUCUGCUAAU	53.6 nM	42.8 nM	–	–	–
AUAAGGUAUCUGCUAUCCUCAUGAGCAGAUACCAGCUAGGAAACUAGCCCUUGGCAGCUGCAACAUGAGGAUCACCCAUGUAAUA	409 nM	92.3 nM	–	–	–
AUAAUGGGUAUCGGAUUAUCAUGAUAUGAUACCAGAUACUUAGAUAUCCCUUGGCAGCAUGAGGACAUGAGGAUCACCCAUGUAU	35 nM	61.8 nM	–	–	–
AUCUCAUAGAGUGAUACCAGACUACAUGAGGAUCACCCAUGUUACAUUUAAAUAUCAUUUGUCCCUUGGCAGCACAUUAAGUACA	24.3 nM	15.2 nM	–	–	–
AUGGCGUUGGUGUAGCUGUGAAAUGGCGAUACCAGCGUGGAAACACGCCCUUGGCAGCGCCAAAACAUGAGGAUCACCCAUGUUA	20.1 nM	96.6 nM	–	–	–
AUGGUAGGACAGCACAUAUAAGCUUGUGAUACCAGCUAGAAAACUAGCCCUUGGCAGCACAUUACAUGAGGAUCACCCAUGUCCC	51 nM	75.7 nM	–	–	–
AUGUCAUUGGUGCAGCUGUUAAAUGGCGAUACCAGCGUGGAAACACGCCCUUGGCAGCGCCAAAACAUGAGGAUCACCCAUGUUA	28 nM	83 nM	–	–	–
AUUAAUAGUUGUGAUACCAGACGAACAUGAGGAUCACCCAUGUAACUUUUAGGUGUUGUAGUCCCUUGGCAGCACUAUUUAGUUA	–	–	42.7 nM	35.3 nM	–
AUUUUUCUAUCAGAUACCAGACAAUUUUAGACAUGAGGAUCACCCAUGUAUAGGGUGUUCGUCCCUUGGCAGCUGUUAAGUUUAA	–	–	190 nM	205 nM	–
CAAACAUGAGGAUCACCCAUGUAAUCAGAUACCAGUGACGAAAGUCACCCUUGGCAGCUGAUUACUUUAGUUCUAAGGUGUUUGA	92.6 nM	56.6 nM	–	–	–
CAAUAAGUAACUGAUACCAGUGUACUGACAUGAGGAUCACCCAUGUUGGGUUUUGUUGUACACCCUUGGCAGCAGAAUCUUAUUG	60.3 nM	80.7 nM	–	–	–
CAUGUUGUUGAAGAUACCAGAUUCUGAACGUUCACAUGAGGAUCACCCAUGUAAGUCCGAGUCCCUUGGCAGCUUAUACAGGUGG	–	–	53 nM	14.7 nM	–
CGGUUUGUGAUGGAUACCAGCAGAGAGAAUGUUUAUCCUGACAUGAGGAUCACCCAUGUGUGCCCUUGGCAGCUGUUGUGGGCUG	60 nM	69 nM	–	–	–
CGUACAUGAGGAUCACCCAUGUAGAGUGAUACCAGUCUACCUAGUGACCCUUGGCAGCACAUCGAUGGCAUCGGUGAUGCCGUUU	–	–	87.3 nM	83.3 nM	–
CUCCGAGGCUAUACUAUCCGCCUCUGUGAUACCAGAAUACCUAUAUUCCCUUGGCAGCAUCACAUGAGGAUCACCCAUGUGCCAU	–	–	–	15.1 nM	–
UUUUUAUGGCAGACUACCGCACAUGAGGAUCACCCAUGUUACAGAAGGGACCACAUCCCACCUGGUCAGGAUAUGUAUACGCGG	–	–	–	–	apparent Kd (MS2 coat protein [2]; designed as: OFF switch for flavin mononucleotide, no ligand): 9.07 nM; apparent Kd (MS2 coat protein [2]; ligand present: flavin mononucleotide, designed as: OFF switch for flavin mononucleotide): 6.77 nM
UUUUUCCUGUAUAUCGGUACAUGAGGAUCACCCAUGUUCCCAGAGGAUAUUUGAUGGUGGGUAACAAAGAAGGCUGGCUACAGG	–	–	–	–	apparent Kd (MS2 coat protein [2]; designed as: ON switch for flavin mononucleotide, no ligand): 20.6 nM; apparent Kd (MS2 coat protein [2]; ligand present: flavin mononucleotide, designed as: ON switch for flavin mononucleotide): 9.31 nM
